Measurements from ChEMBL document CHEMBL1148614, “Synthesis and evaluation of 2-anilino-3-phenylsulfonyl-6-methylpyridines as corticotropin-releasing factor1 receptor ligands” (Bioorg Med Chem Lett, 2006).

Legend:
[1] = molecular target: T1, Corticotropin-releasing factor receptor 1 (Rattus norvegicus, UniProt P35353); experiment: Displacement of [125I]Tyr-o-CRF from CRF1 receptor in rat frontal cortex homogenates; type: tissue-based
T1 sequence (P35353 whole entry): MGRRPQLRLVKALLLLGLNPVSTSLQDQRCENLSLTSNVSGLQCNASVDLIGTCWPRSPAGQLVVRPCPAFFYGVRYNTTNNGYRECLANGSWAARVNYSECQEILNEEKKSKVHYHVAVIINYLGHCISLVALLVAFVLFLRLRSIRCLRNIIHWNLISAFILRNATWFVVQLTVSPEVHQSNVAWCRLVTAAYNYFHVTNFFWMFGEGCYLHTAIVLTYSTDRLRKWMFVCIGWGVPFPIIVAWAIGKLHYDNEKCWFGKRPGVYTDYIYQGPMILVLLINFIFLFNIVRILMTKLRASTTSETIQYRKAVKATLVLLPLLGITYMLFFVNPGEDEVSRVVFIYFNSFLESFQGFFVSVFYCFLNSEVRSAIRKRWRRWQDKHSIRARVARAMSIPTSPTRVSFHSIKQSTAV

Rattus norvegicus = experiment: Volume of distribution in Sprague-Dawley rat at 0.5 mg/kg, iv; type: ADME, organism-based; design: dose 0.5 mg/kg, route intravenous; conditions: in vivo
[2] = Bioavailability in Sprague-Dawley rat at 2.0 mg/kg, po; type: ADME, organism-based; conditions: in vivo
Summary of the method: (§1)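 Cassette dosing in Sprague–Dawley rats (n = 3 per route). Oral dose 2 mg/kg, with plasma sampled at 0, 0.5, 1, 2, 4, 6, 8 and 24 h. Plasma drug levels measured by LC/MS/MS.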

[3] = AUC in Sprague-Dawley rat at 2.0 mg/kg, po; type: ADME, organism-based; design: dose 2 mg/kg, route oral; conditions: plasma; summary of the method: as §1
[4] = Half life in Sprague-Dawley rat at 0.5 mg/kg, iv; type: ADME, organism-based; design: dose 0.5 mg/kg, route intravenous; conditions: in vivo
[5] = Clearance in Sprague-Dawley rat at 0.5 mg/kg, iv; type: ADME, organism-based; design: dose 0.5 mg/kg, route intravenous; conditions: in vivo
[6] = Cmax in Sprague-Dawley rat at 2.0 mg/kg, po; type: ADME, organism-based; design: dose 2 mg/kg, route oral; conditions: in vivo; summary of the method: as §1

Ki [1] [µM] | SMILES | also measured
0.034 | COc1cc(COc2ccc(S(=O)(=O)c3ccc(C)nc3Nc3c(C)cc(C)cc3C)cc2)cc(OC)c1 | –
0.198 | COc1ccc(S(=O)(=O)c2ccc(C)nc2Nc2c(C)cc(C)cc2C)cc1 | –
0.857 | Cc1cc(C)c(Nc2nc(C)ccc2S(=O)(=O)Cc2ccc(Cl)cc2)c(C)c1 | –
0.052 | CCc1ccc(S(=O)(=O)c2ccc(C)nc2Nc2c(C)cc(C)cc2C)cc1 | Vss (Rattus norvegicus): 25 L/kg; bioavailability [2]: 35%; AUC [3]: 0.347 µM·h; half-life [4]: 5.1 h; clearance [5]: 86.7 mL/min/kg; Cmax [6]: 72 nM
0.119 | C=CCOc1ccc(S(=O)(=O)c2ccc(C)nc2Nc2c(C)cc(C)cc2C)cc1 | –
0.049 | COC(=O)c1cccc(COc2ccc(S(=O)(=O)c3ccc(C)nc3Nc3c(C)cc(C)cc3C)cc2)c1 | –
0.395 | Cc1cc(C)c(Nc2nc(C)ccc2S(=O)(=O)c2ccc(OCCCCC#N)cc2)c(C)c1 | –
0.157 | Cc1cc(C)c(Nc2nc(C)ccc2S(=O)(=O)c2ccc(OCc3ccc(C#N)cc3)cc2)c(C)c1 | –
0.017 | COc1ccccc1COc1ccc(S(=O)(=O)c2ccc(C)nc2Nc2c(C)cc(C)cc2C)cc1 | Vss (Rattus norvegicus): 8 L/kg; bioavailability [2]: 16%; AUC [3]: 0.176 µM·h; half-life [4]: 3.5 h; clearance [5]: 58.3 mL/min/kg; Cmax [6]: 48 nM
5.17 | Cc1cccc(S(=O)(=O)c2c(C)cc(C)nc2Nc2c(C)cc(C)cc2C)c1 | –
0.075 | Cc1cc(C)c(Nc2nc(C)ccc2S(=O)(=O)c2ccc(OCc3cccc(C#N)c3)cc2)c(C)c1 | –
0.25 | Cc1cc(C)c(Nc2nc(C)ccc2S(=O)(=O)c2ccc(OCc3ccccn3)cc2)c(C)c1 | –
1.08 | Cc1cc(C)c(Nc2nc(C)ccc2S(=O)(=O)c2ccc(CO)cc2)c(C)c1 | –
0.145 | Cc1ccc(S(=O)(=O)c2ccc(C)nc2Nc2c(C)cc(C)cc2C)cc1 | –
> 10 | Cc1ccc(S(=O)(=O)c2ccc(Nc3c(C)cc(C)cc3C)nc2C)cc1 | –
1.78 | Cc1ccc(S(=O)(=O)c2c(C)cc(C)nc2Nc2c(C)cc(C)cc2C)cc1 | –
> 10 | Cc1cc(C)c(Nc2nc(C)cc(C)c2S(=O)(=O)c2ccccc2C)c(C)c1 | –
0.635 | Cc1cc(C)c(Nc2nc(C)ccc2S(=O)(=O)c2ccc(OCCCC#N)cc2)c(C)c1 | –
0.032 | Cc1cc(C)c(Nc2nc(C)ccc2S(=O)(=O)c2ccc(OCc3ccccc3)cc2)c(C)c1 | Vss (Rattus norvegicus): 10 L/kg; bioavailability [2]: 18%; AUC [3]: 0.167 µM·h; half-life [4]: 3 h; clearance [5]: 78.3 mL/min/kg; Cmax [6]: 42 nM
0.249 | COc1cccc(S(=O)(=O)c2ccc(C)nc2Nc2c(C)cc(C)cc2C)c1 | –
0.058 | COc1cccc(COc2ccc(S(=O)(=O)c3ccc(C)nc3Nc3c(C)cc(C)cc3C)cc2)c1 | –
0.268 | Cc1cc(C)c(Nc2nc(C)ccc2S(=O)(=O)c2ccc(OC(F)(F)F)cc2)c(C)c1 | –
0.132 | Cc1cc(C)c(Nc2nc(C)ccc2S(=O)(=O)c2cccc(OCc3ccccc3)c2)c(C)c1 | –
> 10 | Cc1cc(C)c(Nc2nc(C)cc(C)c2S(=O)(=O)c2ccccc2)c(C)c1 | –
